ChEMBL document CHEMBL1914356, “Maslinic acid derivatives induce significant apoptosis in b16f10 murine melanoma cells” (2011)
Activity calls are given as the source filed them. No cut-off for these calls is given here.

test system: B16-F10; assay: Induction of apoptosis in mouse B16F10 cells assessed as total apoptosis at 1 to 10 uM after 24 hrs using annexin V-FITC/propidium iodide staining by flow cytometry; assay type: functional, cell-based
Method in brief: (§1)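 B16-F10 cells grown in DMEM with 4 mM L-glutamine, 1.5 g/L bicarbonate, 1 mM pyruvate, 4.5 g/L glucose, 10% FBS. Seeded at 300,000 cells/well in 6-well dishes, treated 24 h later with compound in DMSO. Vehicle and medium-only controls. Detached with EDTA-trypsin, PBS-washed, stained with annexin V-FITC and PI 15 min at room temperature in dark. Total apoptosis = early + late. Mean ± SD, two independent experiments.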

Row | SMILES | Activity
1 | CC(=O)O[C@@H]1C[C@]2(C)[C@H]3CC=C4[C@@H]5CC(C)(C)CC[C@]5(C#N)CC[C@@]4(C)[C@]3(C)CC[C@H]2C(C)(C)[C@H]1OC(C)=O | Active
2 | CC1(C)CC[C@]2(C(=O)OCc3ccccc3)CC[C@]3(C)C(=CC[C@@H]4[C@@]5(C)C[C@@H](O)[C@H](O)C(C)(C)[C@@H]5CC[C@]43C)[C@@H]2C1 [BENZYL MASLINATE] | Active
3 | CC1(C)CC[C@]2(C#N)CC[C@]3(C)C(=CC[C@@H]4[C@@]5(C)C[C@@H](O)[C@H](O)C(C)(C)[C@@H]5CC[C@]43C)[C@@H]2C1 | Active

test system: B16-F10; assay: Induction of apoptosis in mouse B16F10 cells assessed as total apoptosis at 1 to 10 uM after 48 hrs using annexin V-FITC/propidium iodide staining by flow cytometry; assay type: functional, cell-based; method in brief: as §1

Row | SMILES | Activity
4 | CC(=O)O[C@@H]1C[C@]2(C)[C@H]3CC=C4[C@@H]5CC(C)(C)CC[C@]5(C#N)CC[C@@]4(C)[C@]3(C)CC[C@H]2C(C)(C)[C@H]1OC(C)=O | inactive
5 | CC1(C)CC[C@]2(C(=O)OCc3ccccc3)CC[C@]3(C)C(=CC[C@@H]4[C@@]5(C)C[C@@H](O)[C@H](O)C(C)(C)[C@@H]5CC[C@]43C)[C@@H]2C1 [BENZYL MASLINATE] | inactive
6 | CC1(C)CC[C@]2(C#N)CC[C@]3(C)C(=CC[C@@H]4[C@@]5(C)C[C@@H](O)[C@H](O)C(C)(C)[C@@H]5CC[C@]43C)[C@@H]2C1 | inactive

test system: B16-F10; assay: Induction of apoptosis in mouse B16F10 cells assessed as necrotic cells at 30 uM after 24 hrs using annexin V-FITC/propidium iodide staining by flow cytometry; assay type: functional
Method in brief: (§2)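 B16-F10 cells grown in DMEM with 4 mM L-glutamine, 1 mM pyruvate, 4.5 g/L glucose and 10% FBS. 300,000 cells/well were plated, then treated in DMSO after 24 h. Vehicle and medium-alone controls were included. Cells were detached with EDTA-trypsin, PBS-washed and set at 1 × 10^6 cells/mL in binding buffer. Annexin V-FITC/PI staining ran 15 min at room temperature in the dark, followed by flow cytometry within 1 h.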

Row | SMILES | Activity [%]
7 | CC(=O)O[C@@H]1C[C@]2(C)[C@H]3CC=C4[C@@H]5CC(C)(C)CC[C@]5(C#N)CC[C@@]4(C)[C@]3(C)CC[C@H]2C(C)(C)[C@H]1OC(C)=O | <10
8 | CC1(C)CC[C@]2(C(=O)OCc3ccccc3)CC[C@]3(C)C(=CC[C@@H]4[C@@]5(C)C[C@@H](O)[C@H](O)C(C)(C)[C@@H]5CC[C@]43C)[C@@H]2C1 [BENZYL MASLINATE] | <10
9 | CC1(C)CC[C@]2(C#N)CC[C@]3(C)C(=CC[C@@H]4[C@@]5(C)C[C@@H](O)[C@H](O)C(C)(C)[C@@H]5CC[C@]43C)[C@@H]2C1 | <10

test system: B16-F10; assay: Induction of apoptosis in mouse B16F10 cells assessed as early/late apoptotic cells at 30 uM after 24 hrs using annexin V-FITC/propidium iodide staining by flow cytometry; assay type: functional; method in brief: as §2

Row | SMILES | Activity [%]
10 | CC(=O)O[C@@H]1C[C@]2(C)[C@H]3CC=C4[C@@H]5CC(C)(C)CC[C@]5(C#N)CC[C@@]4(C)[C@]3(C)CC[C@H]2C(C)(C)[C@H]1OC(C)=O | 80
11 | CC1(C)CC[C@]2(C(=O)OCc3ccccc3)CC[C@]3(C)C(=CC[C@@H]4[C@@]5(C)C[C@@H](O)[C@H](O)C(C)(C)[C@@H]5CC[C@]43C)[C@@H]2C1 [BENZYL MASLINATE] | 80
12 | CC1(C)CC[C@]2(C#N)CC[C@]3(C)C(=CC[C@@H]4[C@@]5(C)C[C@@H](O)[C@H](O)C(C)(C)[C@@H]5CC[C@]43C)[C@@H]2C1 | 80

test system: B16-F10; assay: Induction of apoptosis in mouse B16F10 cells assessed as total apoptosis at 20 uM after 24 hrs using annexin V-FITC/propidium iodide staining by flow cytometry; assay type: functional
Method in brief: (§3)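 B16-F10 cells in DMEM/10% FBS were plated at 300,000 cells/well, then treated 24 h later, in duplicate, in DMSO at […] for 24 or 48 h. Vehicle and medium controls were included. Annexin V-FITC/PI staining ran 15 min at room temperature in the dark. Total apoptosis (early + late) was read by flow cytometry as mean ± SD from two independent experiments.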

Row | SMILES | Activity [%]
13 | CC(=O)O[C@@H]1C[C@]2(C)[C@H]3CC=C4[C@@H]5CC(C)(C)CC[C@]5(C#N)CC[C@@]4(C)[C@]3(C)CC[C@H]2C(C)(C)[C@H]1OC(C)=O | 70
14 | CC1(C)CC[C@]2(C(=O)OCc3ccccc3)CC[C@]3(C)C(=CC[C@@H]4[C@@]5(C)C[C@@H](O)[C@H](O)C(C)(C)[C@@H]5CC[C@]43C)[C@@H]2C1 [BENZYL MASLINATE] | > 70
15 | CC1(C)CC[C@]2(C#N)CC[C@]3(C)C(=CC[C@@H]4[C@@]5(C)C[C@@H](O)[C@H](O)C(C)(C)[C@@H]5CC[C@]43C)[C@@H]2C1 | 70

test system: B16-F10; assay: Induction of apoptosis in mouse B16F10 cells assessed as total apoptosis at 20 uM after 48 hrs using annexin V-FITC/propidium iodide staining by flow cytometry; assay type: functional, cell-based; method in brief: as §3

Row | SMILES | Activity
16 | CC(=O)O[C@@H]1C[C@]2(C)[C@H]3CC=C4[C@@H]5CC(C)(C)CC[C@]5(C#N)CC[C@@]4(C)[C@]3(C)CC[C@H]2C(C)(C)[C@H]1OC(C)=O | Active
17 | CC1(C)CC[C@]2(C(=O)OCc3ccccc3)CC[C@]3(C)C(=CC[C@@H]4[C@@]5(C)C[C@@H](O)[C@H](O)C(C)(C)[C@@H]5CC[C@]43C)[C@@H]2C1 [BENZYL MASLINATE] | Active
18 | CC1(C)CC[C@]2(C#N)CC[C@]3(C)C(=CC[C@@H]4[C@@]5(C)C[C@@H](O)[C@H](O)C(C)(C)[C@@H]5CC[C@]43C)[C@@H]2C1 | Active

test system: B16-F10; assay: Induction of apoptosis in mouse B16F10 cells assessed as total apoptosis at 1 uM after 24 hrs using annexin V-FITC/propidium iodide staining by flow cytometry; assay type: functional; method in brief: as §1

Row | SMILES | Activity [%]
19 | CC(=O)O[C@@H]1C[C@]2(C)[C@H]3CC=C4[C@@H]5CC(C)(C)CC[C@]5(C#N)CC[C@@]4(C)[C@]3(C)CC[C@H]2C(C)(C)[C@H]1OC(C)=O | 68.62
20 | CC1(C)CC[C@]2(C(=O)OCc3ccccc3)CC[C@]3(C)C(=CC[C@@H]4[C@@]5(C)C[C@@H](O)[C@H](O)C(C)(C)[C@@H]5CC[C@]43C)[C@@H]2C1 [BENZYL MASLINATE] | 87.5
21 | CC1(C)CC[C@]2(C#N)CC[C@]3(C)C(=CC[C@@H]4[C@@]5(C)C[C@@H](O)[C@H](O)C(C)(C)[C@@H]5CC[C@]43C)[C@@H]2C1 | 78.75
